ChEMBL document CHEMBL1138652, “Chlorothiophenecarboxamides as P1 surrogates of inhibitors of blood coagulation factor Xa” (Bioorg Med Chem Lett, 2004)
Values after ≈ are worked out from the molar mass of the structure shown. Values belong to the molecule of their own block, whether it stands above or below them.

Key:
[1] = biological target: Trypsin (Homo sapiens, UniProt P07477+P07478+P35030); assay: Inhibitory concentration against human trypsin activity; format: protein assay
Outline: (§1)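 Human factor Xa, thrombin and trypsin were each monitored in vitro with a protease-specific chromogenic substrate. Inhibition was calculated from the ratio of optical density in drug-containing versus vehicle-containing assays.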

[2] = biological target: Prothrombin (Homo sapiens, UniProt P00734); assay: Inhibitory concentration against human thrombin activity; outline: as §1
[3] = biological target: Coagulation factor X (Homo sapiens, UniProt P00742); assay: Inhibitory concentration against human serine protease factor Xa; outline: as §1
Chain of Coagulation factor X (P00742 41-179 limits assumed): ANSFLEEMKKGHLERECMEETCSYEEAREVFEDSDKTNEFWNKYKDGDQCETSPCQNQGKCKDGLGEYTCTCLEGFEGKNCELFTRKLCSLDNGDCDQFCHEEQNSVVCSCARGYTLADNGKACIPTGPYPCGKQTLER
Chain of Coagulation factor X (P00742 235-488 limits assumed): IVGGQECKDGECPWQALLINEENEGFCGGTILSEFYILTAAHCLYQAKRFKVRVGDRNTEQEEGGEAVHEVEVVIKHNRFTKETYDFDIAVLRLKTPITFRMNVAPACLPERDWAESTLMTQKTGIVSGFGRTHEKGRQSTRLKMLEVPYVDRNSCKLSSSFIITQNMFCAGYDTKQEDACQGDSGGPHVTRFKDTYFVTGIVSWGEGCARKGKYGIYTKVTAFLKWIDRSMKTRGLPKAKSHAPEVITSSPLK

[4] = Solubility was determined; format: ADME; conditions: human
Outline: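 Shake-flask solubility was measured in phosphate buffer at pH 7 and 37 °C.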

[5] = Maximum absorbable dose of compound after administration at dose of 10 mg/kg was determined; format: ADME, organism-based; design: dose 10 mg/kg; conditions: human
[6] = Half life of compound after intravenous administration at dose of 0.2 mg/kg in female monkeys was determined; format: ADME, organism-based; design: dose 0.2 mg/kg, route intravenous; conditions: cercopithecidae, in vivo
Outline: (§2)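 Pharmacokinetics were studied in male Wistar rats (N = 3), female Beagle dogs (N = 2) and female Cynomolgus monkeys (N = 2). Each animal received single intravenous and oral doses. Plasma concentration–time data gave Cmax, tmax, AUC, t1/2, CL, Vss and oral bioavailability.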

[7] = Bioavailability of compound after peroral administration at dose of 0.5 mg/kg in male wistar rats was determined; format: ADME, organism-based; conditions: rat, in vivo, po, read-out: Bioavailabiility; outline: as §2
[8] = Area under curve concentration of compound after intravenous administration at dose of 0.2 mg/kg in male wistar rats was determined; format: ADME, organism-based; design: dose 0.2 mg/kg, route intravenous; conditions: rat, in vivo; outline: as §2
[9] = Clearance of compound after intravenous administration at dose of 0.2 mg/kg in female monkeys was determined; format: ADME, organism-based; design: dose 0.2 mg/kg, route intravenous; conditions: cercopithecidae, in vivo; outline: as §2
[10] = Bioavailability of compound after peroral administration at dose of 0.5 mg/kg in female monkeys was determined; format: ADME, organism-based; conditions: cercopithecidae, in vivo, po, read-out: Bioavailabiility; outline: as §2
[11] = Steady state volume of distribution of compound after intravenous administration at dose of […] was determined; format: ADME, organism-based, Canis lupus familiaris; design: route intravenous; conditions: dog, in vivo, read-out: Vss; outline: as §2
[12] = Area under curve concentration of compound after intravenous administration at dose of 0.15 mg/kg in female dogs was determined; conditions: dog, in vivo
[13] = Area under curve concentration of compound at 6 hr after peroral administration at dose of 0.5 mg/kg in female dogs was determined; format: ADME, organism-based, Canis lupus familiaris; design: time < 6 hr, dose 0.5 mg/kg, route oral; conditions: dog, in vivo, po; outline: as §2
[14] = Clearance of compound after intravenous administration at dose of 0.15 mg/kg in female dogs was determined; conditions: dog, in vivo
[15] = Half life of compound after intravenous administration at dose of 0.2 mg/kg in male wistar rats was determined; format: ADME, organism-based; design: dose 0.2 mg/kg, route intravenous; conditions: rat, in vivo; outline: as §2
[16] = Maximum plasma concentration after peroral administration of compound at dose of 0.5 mg/kg in female dogs was determined; format: ADME, organism-based, Canis lupus familiaris; design: dose 0.5 mg/kg, route oral; conditions: dog, po; outline: as §2
[17] = Area under curve concentration of compound after intravenous administration at dose of 0.2 mg/kg in female monkeys was determined; format: ADME, organism-based; design: dose 0.2 mg/kg, route intravenous; conditions: cercopithecidae, in vivo; outline: as §2
[18] = Clearance of compound after intravenous administration at dose of 0.2 mg/kg in male wistar rats was determined; format: ADME, organism-based; design: dose 0.2 mg/kg, route intravenous; conditions: rat, in vivo; outline: as §2
[19] = Maximum time taken for concentration of compound in plasma after peroral administration at dose of 0.5 mg/kg in female monkeys was determined; format: ADME, organism-based; design: dose 0.5 mg/kg, route oral; conditions: cercopithecidae, po; outline: as §2
[20] = Half life of compound after intravenous administration at dose of 0.15 mg/kg in female dogs was determined; conditions: dog, in vivo
[21] = Maximum plasma concentration after peroral administration of compound at dose of 0.5 mg/kg in female monkeys was determined; format: ADME, organism-based; design: dose 0.5 mg/kg, route oral; conditions: cercopithecidae, po; outline: as §2
[22] = Maximum plasma concentration after peroral administration of compound at dose of 0.5 mg/kg in male wistar rats was determined; format: ADME, organism-based; design: dose 0.5 mg/kg, route oral; conditions: rat, po; outline: as §2
[23] = Maximum time taken for concentration of compound in plasma after peroral administration at dose of 0.5 mg/kg in female dogs was determined; format: ADME, organism-based, Canis lupus familiaris; design: dose 0.5 mg/kg, route oral; conditions: dog, po; outline: as §2
[24] = Steady state volume of distribution of compound after intravenous administration at dose of 0.2 mg/kg in male wistar rats was determined; format: ADME, organism-based; design: dose 0.2 mg/kg, route intravenous; conditions: rat, in vivo, read-out: Vss; outline: as §2
[25] = Maximum time taken for concentration of compound in plasma after peroral administration at dose of 0.5 mg/kg in male wistar rats was determined; format: ADME, organism-based; design: dose 0.5 mg/kg, route oral; conditions: rat, po; outline: as §2
[26] = Area under curve concentration of compound at 6 hr after peroral administration at dose of 0.5 mg/kg in female monkeys was determined; format: ADME, organism-based; design: time < 6 hr, dose 0.5 mg/kg, route oral; conditions: cercopithecidae, in vivo, po; outline: as §2
[27] = Area under curve concentration of compound at 6 hr after peroral administration at dose of 0.5 mg/kg in male wistar rats was determined; format: ADME, organism-based; design: time < 6 hr, dose 0.5 mg/kg, route oral; conditions: rat, in vivo, po; outline: as §2
[28] = Steady state volume of distribution of compound after intravenous administration at dose of 0.2 mg/kg in female monkeys was determined; format: ADME, organism-based; design: dose 0.2 mg/kg, route intravenous; conditions: cercopithecidae, in vivo, read-out: Vss; outline: as §2
[29] = Bioavailability of compound after peroral administration at dose of 0.5 mg/kg in female dogs was determined; format: ADME, organism-based, Canis lupus familiaris; conditions: dog, in vivo, po, read-out: Bioavailabiility; outline: as §2

Compound: CCC[C@@H](NC(=O)Nc1ccc(Cl)cc1)C(=O)Nc1ccc(N2CCOCC2=O)cc1
IC50 [1]: > 10 µM | IC50 [2]: > 10 µM

Compound: O=C(CCc1ccc2nc(-c3ccc(Cl)s3)[nH]c2c1)Nc1ccc(N2CCOCC2=O)cc1F
IC50 [2]: > 10 µM

Compound: CCC[C@@H](NC(=O)c1ccc(Cl)s1)C(=O)Nc1ccc(N2CCOCC2=O)c(C)c1
IC50 [3]: 0.0095 µM | IC50 [1]: > 10 µM | IC50 [2]: > 10 µM

Compound: C[C@@H](NC(=O)c1ccc(Cl)s1)C(=O)Nc1ccc(N2CCOCC2=O)cc1
IC50 [3]: 0.059 µM | IC50 [1]: > 10 µM | IC50 [2]: > 10 µM

Compound: COC[C@@H](NC(=O)c1ccc(Cl)s1)C(=O)Nc1ccc(N2CCOCC2=O)c(C(F)(F)F)c1
IC50 [3]: 0.014 µM

Compound: CCC[C@@H](NC(=O)c1ccc(Cl)s1)C(=O)Nc1ccc(N2CCOCC2=O)cc1
IC50 [3]: 0.012 µM | IC50 [1]: > 10 µM | IC50 [2]: > 10 µM

Compound: COC[C@@H](NC(=O)c1ccc(Cl)s1)C(=O)Nc1ccc(N2CCOCC2=O)c(F)c1
IC50 [3]: 0.022 µM | IC50 [1]: > 10 µM | IC50 [2]: > 10 µM

Compound: O=C(N[C@H](C(=O)Nc1ccc(N2CCOCC2=O)cc1)c1ccccc1)c1ccc(Cl)s1
IC50 [3]: 0.026 µM | IC50 [1]: > 10 µM | IC50 [2]: > 10 µM

Compound: CC(C)C[C@@H](NC(=O)c1ccc(Cl)s1)C(=O)Nc1ccc(-n2ccccc2=O)cc1
IC50 [3]: 0.016 µM | IC50 [1]: > 10 µM | IC50 [2]: > 10 µM

Compound: COCCOC[C@@H](NC(=O)c1ccc(Cl)s1)C(=O)Nc1ccc(N2CCOCC2=O)c(C)c1
IC50 [3]: 0.011 µM | solubility [4]: 1050 µg/mL (≈ 2130 µM) | MAD [5]: 22 mg/kg

Compound: CC[C@@H](NC(=O)c1ccc(Cl)s1)C(=O)Nc1ccc(N2CCOCC2=O)cc1
IC50 [3]: 0.02 µM | IC50 [1]: > 10 µM | IC50 [2]: > 10 µM

Compound: COC[C@@H](NC(=O)c1ccc(Cl)s1)C(=O)Nc1ccc(N2CCOCC2=O)c(C)c1
half-life [6]: 138 min | bioavailability [7]: ~60% | AUC [8]: 212 ng·h/mL | clearance [9]: 4.17 mL/min/kg | bioavailability [10]: ~80% | IC50 [1]: > 10 µM | Vd [11]: 0.86 L/kg | AUC [12]: 117 ng·h/mL | AUC [13]: 211 ng·h/mL | IC50 [2]: > 10 µM | clearance [14]: 21.7 mL/min/kg | half-life [15]: 66 min | Cmax [16]: 161 ng/mL | AUC [17]: 803 ng·h/mL | clearance [18]: 15.7 mL/min/kg | Tmax [19]: 30 min | half-life [20]: 34.2 min | Cmax [21]: 270 ng/mL | Cmax [22]: 92 ng/mL | Tmax [23]: 30 min | Vd [24]: 1.6 L/kg | solubility [4]: 510 µg/mL (≈ 1130 µM) | MAD [5]: 11 mg/kg | Tmax [25]: 150 min | AUC [26]: 1100 ng·h/mL | AUC [27]: 271 ng·h/mL | Vd [28]: 0.81 L/kg | bioavailability [29]: ~60%

Compound: CCCOC[C@@H](NC(=O)c1ccc(Cl)s1)C(=O)Nc1ccc(N2CCOCC2=O)c(C)c1
IC50 [3]: 0.012 µM | IC50 [1]: > 10 µM | IC50 [2]: > 10 µM | solubility [4]: 92 µg/mL (≈ 192 µM) | MAD [5]: 1.9 mg/kg

Continued, values first:

IC50 [3]: 0.7 µM | IC50 [1]: > 10 µM | IC50 [2]: > 10 µM
Compound: O=C(CNC(=O)c1ccc(Cl)s1)Nc1ccc(N2CCOCC2=O)cc1

IC50 [3]: 0.13 µM | IC50 [1]: > 10 µM | IC50 [2]: > 10 µM
Compound: CC(C)C[C@H](NC(=O)c1ccc(Cl)s1)C(=O)Nc1ccc(N2CCOCC2=O)cc1

IC50 [3]: 0.015 µM | IC50 [1]: > 10 µM | IC50 [2]: > 10 µM
Compound: CC(C)C[C@@H](NC(=O)c1ccc(Cl)s1)C(=O)Nc1ccc(N2CCOCC2=O)cc1

IC50 [3]: 0.01 µM | IC50 [1]: > 10 µM | IC50 [2]: > 10 µM
Compound: CCOC[C@@H](NC(=O)c1ccc(Cl)s1)C(=O)Nc1ccc(N2CCOCC2=O)c(C)c1

IC50 [3]: 0.013 µM | IC50 [1]: > 10 µM | IC50 [2]: > 10 µM
Compound: COC[C@@H](NC(=O)c1ccc(Cl)s1)C(=O)Nc1ccc(N2CCOCC2=O)c(Cl)c1

IC50 [3]: 0.011 µM | IC50 [1]: > 10 µM | IC50 [2]: > 10 µM | solubility [4]: 41 µg/mL (≈ 94.1 µM) | MAD [5]: 6.5 mg/kg
Compound: CC[C@@H](NC(=O)c1ccc(Cl)s1)C(=O)Nc1ccc(N2CCOCC2=O)c(C)c1

IC50 [3]: 0.015 µM | IC50 [1]: > 10 µM | IC50 [2]: > 10 µM | solubility [4]: 134 µg/mL (≈ 318 µM) | MAD [5]: 2.8 mg/kg
Compound: Cc1cc(NC(=O)[C@@H](C)NC(=O)c2ccc(Cl)s2)ccc1N1CCOCC1=O

IC50 [3]: 0.066 µM | IC50 [1]: > 10 µM | IC50 [2]: > 10 µM
Compound: CC(C)[C@@H](NC(=O)c1ccc(Cl)s1)C(=O)Nc1ccc(N2CCOCC2=O)cc1

IC50 [3]: 0.039 µM | IC50 [1]: > 10 µM | IC50 [2]: > 10 µM
Compound: CC(C)C[C@@H](NC(=O)c1ccc(Cl)s1)C(=O)Nc1ccc(-n2ccncc2=O)cc1

IC50 [3]: 0.029 µM | IC50 [1]: > 10 µM | IC50 [2]: > 10 µM
Compound: O=C(N[C@@H](C(=O)Nc1ccc(N2CCOCC2=O)cc1)c1ccccc1)c1ccc(Cl)s1

IC50 [3]: 0.029 µM | IC50 [1]: > 10 µM | IC50 [2]: > 10 µM | solubility [4]: 520 µg/mL (≈ 1190 µM) | MAD [5]: 11 mg/kg
Compound: Cc1cc(NC(=O)[C@@H](CO)NC(=O)c2ccc(Cl)s2)ccc1N1CCOCC1=O

IC50 [3]: 0.0072 µM | IC50 [1]: > 10 µM | IC50 [2]: > 10 µM | solubility [4]: 29 µg/mL (≈ 62.5 µM) | MAD [5]: 0.6 mg/kg
Compound: Cc1cc(NC(=O)[C@@H](CC(C)C)NC(=O)c2ccc(Cl)s2)ccc1N1CCOCC1=O
